{"source": "ChEMBL document CHEMBL1649560", "about": "“Beta-lactamase-mediated beta-lactam resistance in Campylobacter species: prevalence of Cj0299 (bla OXA-61) and evidence for a novel beta-Lactamase in C. jejuni” (2009)", "format_in_all_cases": "functional", "key": {"[1]": {"test_system": "Campylobacter coli", "assay": "Antibacterial activity against bla gene-positive and nitrocefin reaction-positive beta-lactamase harboring Campylobacter coli isolate P321 by NCCLS agar doubling dilution method in presence of Tazobactam", "summary_of_the_method": "(§1)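 MICs of β-lactams by agar doubling dilution following the NCCLS (CLSI) Campylobacter Working Group procedure, with C. jejuni NCTC 11168 and C. coli NCTC 11366 as controls. Isolates were from UK poultry flocks. β-Lactamase status was set by Cj0299 PCR (281-bp amplimer) and by a nitrocefin colour change of sonicated lysate within 5 min, or within 30 min on repeat.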"}, "[2]": {"test_system": "Campylobacter jejuni", "assay": "Antibacterial activity against Campylobacter jejuni by NCCLS agar doubling dilution method in presence of Tazobactam", "summary_of_the_method": "as §1"}, "[3]": {"test_system": "Campylobacter coli", "assay": "Antibacterial activity against Campylobacter coli by NCCLS agar doubling dilution method", "summary_of_the_method": "(§2)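 MICs by agar doubling dilution following the NCCLS (CLSI) Campylobacter Working Group procedure, applied to ampicillin- and amoxicillin-resistant isolates from UK chicken flocks (2000–2006). C. jejuni NCTC 11168 and C. coli NCTC 11366 served as control strains. Resistance was called at an ampicillin cutoff of 8 μg/ml. Other agents were judged against Enterobacteriaceae guidelines (BSAC, CLSI).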"}, "[4]": {"test_system": "Campylobacter jejuni", "assay": "Antibacterial activity against bla gene-positive and nitrocefin reaction-positive beta-lactamase harboring Campylobacter jejuni isolate P790 by NCCLS agar doubling dilution method in presence of Tazobactam", "summary_of_the_method": "(§3)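 MICs by agar doubling dilution per the NCCLS (now CLSI) Campylobacter Working Group method. Isolates came from UK chicken flocks (feces, ceca or farm environment), 2000–2006. C. jejuni NCTC 11168 and C. coli NCTC 11366 served as control strains. The ampicillin resistance cutoff was 8 μg/ml; BSAC/CLSI Enterobacteriaceae guidelines were used for other agents.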"}, "[5]": {"test_system": "Campylobacter jejuni", "assay": "Antibacterial activity against Campylobacter jejuni by NCCLS agar doubling dilution method", "summary_of_the_method": "as §2"}, "[6]": {"test_system": "Campylobacter jejuni", "assay": "Antibacterial activity against Campylobacter jejuni isolate P270 harboring blaOXA-61::cat gene by NCCLS agar doubling dilution method in presence of Tazobactam"}, "[7]": {"test_system": "Campylobacter jejuni", "assay": "Antibacterial activity against bla gene-negative and nitrocefin reaction-positive beta-lactamase harboring Campylobacter jejuni isolate P843 by NCCLS agar doubling dilution method in presence of Tazobactam", "summary_of_the_method": "as §1"}, "[8]": {"test_system": "Campylobacter jejuni", "assay": "Antibacterial activity against bla gene-negative and nitrocefin reaction-negative beta-lactamase harboring Campylobacter jejuni isolate P850 by NCCLS agar doubling dilution method in presence of Tazobactam", "summary_of_the_method": "as §1"}, "[9]": {"test_system": "Campylobacter jejuni", "assay": "Antibacterial activity against bla gene-positive and nitrocefin reaction-positive beta-lactamase harboring Campylobacter jejuni isolate P1093 by NCCLS agar doubling dilution method in presence of Tazobactam", "summary_of_the_method": "as §1"}, "[10]": {"test_system": "Campylobacter jejuni", "assay": "Antibacterial activity against bla gene-negative and nitrocefin reaction-positive beta-lactamase harboring Campylobacter jejuni isolate P854 by NCCLS agar doubling dilution method in presence of Tazobactam", "summary_of_the_method": "as §1"}, "[11]": {"test_system": "Campylobacter jejuni", "assay": "Antibacterial activity against bla gene-positive and nitrocefin reaction-positive beta-lactamase harboring Campylobacter jejuni isolate P1730 by NCCLS agar doubling dilution method in presence of Tazobactam", "summary_of_the_method": "as §3"}, "[12]": {"test_system": "Campylobacter jejuni", "assay": "Antibacterial activity against bla gene-negative and nitrocefin reaction-negative beta-lactamase harboring Campylobacter jejuni isolate P1962 by NCCLS agar doubling dilution method in presence of Tazobactam", "summary_of_the_method": "as §1"}, "[13]": {"test_system": "Campylobacter jejuni", "assay": "Antibacterial activity against bla gene-positive and nitrocefin reaction-positive beta-lactamase harboring Campylobacter jejuni isolate P338 by NCCLS agar doubling dilution method in presence of Tazobactam", "summary_of_the_method": "as §3"}, "[14]": {"test_system": "Campylobacter jejuni", "assay": "Antibacterial activity against bla gene-positive and nitrocefin reaction-negative beta-lactamase harboring Campylobacter jejuni isolate P1698 by NCCLS agar doubling dilution method in presence of Tazobactam", "summary_of_the_method": "as §1"}, "[15]": {"test_system": "Campylobacter jejuni", "assay": "Antibacterial activity against bla gene-positive and nitrocefin reaction-positive beta-lactamase harboring Campylobacter jejuni isolate P1618 by NCCLS agar doubling dilution method in presence of Tazobactam", "summary_of_the_method": "as §1"}, "[16]": {"test_system": "Campylobacter coli", "assay": "Antibacterial activity against bla gene-positive and nitrocefin reaction-positive beta-lactamase harboring Campylobacter coli isolate P1826 by NCCLS agar doubling dilution method in presence of Tazobactam", "summary_of_the_method": "as §1"}, "[17]": {"test_system": "Campylobacter jejuni", "assay": "Antibacterial activity against bla gene-positive and nitrocefin reaction-negative beta-lactamase harboring Campylobacter jejuni isolate NCTC 11168 by NCCLS agar doubling dilution method in presence of Tazobactam", "summary_of_the_method": "as §1"}, "[18]": {"test_system": "Campylobacter jejuni", "assay": "Antibacterial activity against Campylobacter jejuni isolate P1093 harboring blaOXA-61::cat gene by NCCLS agar doubling dilution method in presence of Tazobactam", "summary_of_the_method": "(§4)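 Agar doubling dilution MICs (NCCLS/CLSI Campylobacter Working Group method) against Cj0299-inactivated mutants. Mutants were made by transforming the C. jejuni isolate with pCI and selecting on Mueller-Hinton agar with 10 μg/ml chloramphenicol for 3–5 days. Chromosomal insertion was confirmed by PCR with Cj0299 and cat primers.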"}, "[19]": {"test_system": "Campylobacter jejuni", "assay": "Antibacterial activity against bla gene-positive and nitrocefin reaction-positive beta-lactamase harboring Campylobacter jejuni isolate P1650 by NCCLS agar doubling dilution method in presence of Tazobactam", "summary_of_the_method": "as §3"}, "[20]": {"test_system": "Campylobacter jejuni", "assay": "Antibacterial activity against bla gene-positive and nitrocefin reaction-negative beta-lactamase harboring Campylobacter jejuni isolate P1699 by NCCLS agar doubling dilution method in presence of Tazobactam", "summary_of_the_method": "as §1"}, "[21]": {"test_system": "Campylobacter jejuni", "assay": "Antibacterial activity against bla gene-positive and nitrocefin reaction-positive beta-lactamase harboring Campylobacter jejuni isolate P316 by NCCLS agar doubling dilution method in presence of Tazobactam", "summary_of_the_method": "as §3"}, "[22]": {"test_system": "Campylobacter jejuni", "assay": "Antibacterial activity against bla gene-negative and nitrocefin reaction-negative beta-lactamase harboring Campylobacter jejuni isolate P835 by NCCLS agar doubling dilution method in presence of Tazobactam", "summary_of_the_method": "as §1"}, "[23]": {"test_system": "Campylobacter jejuni", "assay": "Antibacterial activity against Campylobacter jejuni isolate P338 harboring blaOXA-61::cat gene by NCCLS agar doubling dilution method in presence of Tazobactam", "summary_of_the_method": "as §4"}, "[24]": {"test_system": "Campylobacter coli", "assay": "Antibacterial activity against bla-positive and beta-lactamase-weakly positive Campylobacter coli isolate P1627 by NCCLS agar doubling dilution method in presence of Tazobactam", "summary_of_the_method": "as §3"}, "[25]": {"test_system": "Campylobacter coli", "assay": "Antibacterial activity against Campylobacter coli by NCCLS agar doubling dilution method in presence of Tazobactam", "summary_of_the_method": "as §1"}, "[26]": {"test_system": "Campylobacter jejuni", "assay": "Antibacterial activity against bla gene-positive and nitrocefin reaction-positive beta-lactamase harboring Campylobacter jejuni isolate P285 by NCCLS agar doubling dilution method in presence of Tazobactam", "summary_of_the_method": "as §3"}, "[27]": {"test_system": "Campylobacter jejuni", "assay": "Antibacterial activity against bla gene-positive and nitrocefin reaction-positive beta-lactamase harboring Campylobacter jejuni isolate P286 by NCCLS agar doubling dilution method in presence of Tazobactam", "summary_of_the_method": "as §3"}}}
{"compound": "C[C@]1(Cn2ccnn2)[C@H](C(=O)O)N2C(=O)C[C@H]2S1(=O)=O", "note": "[TAZOBACTAM]", "values": [{"measurement": "MIC", "setting": "[1]", "result": "> 16", "unit": "µg/mL"}, {"measurement": "MIC50", "setting": "[2]", "result": 16, "unit": "µg/mL"}, {"measurement": "MIC90", "setting": "[2]", "result": 32, "unit": "µg/mL"}, {"measurement": "MIC (range minimum)", "setting": "[2]", "result": 1, "unit": "µg/mL"}, {"measurement": "MIC", "setting": "[3]", "result": 16, "unit": "µg/mL"}, {"measurement": "MIC50", "setting": "[3]", "result": 16, "unit": "µg/mL"}, {"measurement": "MIC90", "setting": "[3]", "result": 32, "unit": "µg/mL"}, {"measurement": "MIC", "setting": "[4]", "result": "> 16", "unit": "µg/mL"}, {"measurement": "MIC50", "setting": "[5]", "result": 16, "unit": "µg/mL"}, {"measurement": "MIC90", "setting": "[5]", "result": 32, "unit": "µg/mL"}, {"measurement": "MIC", "setting": "[6]", "result": 4, "unit": "µg/mL"}, {"measurement": "MIC", "setting": "[7]", "result": "> 16", "unit": "µg/mL"}, {"measurement": "MIC", "setting": "[8]", "result": "> 8", "unit": "µg/mL"}, {"measurement": "MIC", "setting": "[9]", "result": 256, "unit": "µg/mL"}, {"measurement": "MIC", "setting": "[10]", "result": "> 8", "unit": "µg/mL"}, {"measurement": "MIC", "setting": "[11]", "result": 16, "unit": "µg/mL"}, {"measurement": "MIC", "setting": "[12]", "result": "> 16", "unit": "µg/mL"}, {"measurement": "MIC", "setting": "[13]", "result": "> 16", "unit": "µg/mL"}, {"measurement": "MIC", "setting": "[14]", "result": 16, "unit": "µg/mL"}, {"measurement": "MIC", "setting": "[15]", "result": 32, "unit": "µg/mL"}, {"measurement": "MIC", "setting": "[16]", "result": 16, "unit": "µg/mL"}, {"measurement": "MIC", "setting": "[17]", "result": 16, "unit": "µg/mL"}, {"measurement": "MIC", "setting": "[18]", "result": 32, "unit": "µg/mL"}, {"measurement": "MIC", "setting": "[19]", "result": 32, "unit": "µg/mL"}, {"measurement": "MIC", "setting": "[20]", "result": "< 8", "unit": "µg/mL"}, {"measurement": "MIC", "setting": "[21]", "result": "> 16", "unit": "µg/mL"}, {"measurement": "MIC", "setting": "[22]", "result": "> 16", "unit": "µg/mL"}, {"measurement": "MIC", "setting": "[23]", "result": 8, "unit": "µg/mL"}, {"measurement": "MIC", "setting": "[24]", "result": 16, "unit": "µg/mL"}, {"measurement": "MIC50", "setting": "[25]", "result": 16, "unit": "µg/mL"}, {"measurement": "MIC90", "setting": "[25]", "result": 32, "unit": "µg/mL"}, {"measurement": "MIC", "setting": "[26]", "result": "> 16", "unit": "µg/mL"}, {"measurement": "MIC", "setting": "[27]", "result": "> 16", "unit": "µg/mL"}]}
